# Where two headings read alike, the source gives them in different places.
# Experiments:
# [1] = target: DiscI (Discoidin I, isoform A) (Dictyostelium discoideum, UniProt P02886, S2A); assay: Isothermal titration microcalorimetry; format: binding; conditions: ITC; for n (stoichiometry, fitted): n fitted to the curve for high affinity ligands
# DiscII (Discoidin II) [2] = target: T1, DiscII (Discoidin II) (Dictyostelium discoideum, UniProt P42530); conditions: ITC, taken from ref [29]; cited from earlier work
# T1 sequence (P42530 1-257): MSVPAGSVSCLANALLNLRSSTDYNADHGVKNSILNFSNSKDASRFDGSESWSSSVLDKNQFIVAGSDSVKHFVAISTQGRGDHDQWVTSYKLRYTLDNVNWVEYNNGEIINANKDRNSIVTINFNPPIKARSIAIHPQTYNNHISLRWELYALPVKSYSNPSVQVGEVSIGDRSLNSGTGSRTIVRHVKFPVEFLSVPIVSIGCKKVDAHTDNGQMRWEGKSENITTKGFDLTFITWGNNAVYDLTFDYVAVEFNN
# DiscII (Discoidin II) [3] = target: T1, DiscII (Discoidin II); assay: Isothermal titration microcalorimetry; format: binding; conditions: for -TΔS / -ΔG / -ΔH: DiscII, ITC, 25 °C, ligands marked c only one experiment
# How it was run: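 Run on a VP-ITC at 25 °C in 20 mM Tris-HCl pH 7.5, 150 mM NaCl, with sugar and protein in the same buffer. Thirty 10 μL injections of 2–40 mM sugar, 5 min apart, went into 0.15 mM lectin in the cell, stirred at 310 rpm. Sugar-into-buffer controls were run. Data were fitted to a single-site model giving Ka and ΔH (n fixed at 1 for weak ligands), with ΔG and ΔS derived. Runs were at least duplicated, or single where material was short.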
# DiscI (Discoidin I) = DiscI (Discoidin I) (Dictyostelium discoideum, UniProt P02886, S2A); assay: Glycan microarray analysis of Alexa 488-labelled DiscI; format: binding; conditions: DiscI at 0.04 μg ml^-1; printed glycan arrays version 3.1
# Sequence of DiscI (Discoidin I) (P02886 whole entry S2A): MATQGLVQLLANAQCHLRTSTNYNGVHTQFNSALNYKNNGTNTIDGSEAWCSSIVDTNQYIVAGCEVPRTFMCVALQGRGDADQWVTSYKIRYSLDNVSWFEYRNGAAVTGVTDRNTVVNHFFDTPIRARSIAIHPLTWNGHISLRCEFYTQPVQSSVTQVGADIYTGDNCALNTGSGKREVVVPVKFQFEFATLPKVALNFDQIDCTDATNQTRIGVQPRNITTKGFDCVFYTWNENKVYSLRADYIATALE
# DiscII (Discoidin II) [4] = target: T1, DiscII (Discoidin II); assay: Glycan microarray analysis of Alexa 488-labelled DiscII; format: binding; conditions: DiscII at 0.5 μg ml^-1; printed glycan arrays version 3.1
# How it was run: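 Recombinant protein labelled with Alexa Fluor 488-TFP following the maker's protocol, then desalted on a polyacrylamide column. Screened on the Consortium for Functional Glycomics printed array v3.1 by the standard procedure, over 0.01–200 μg ml^-1 lectin. Binding read as fluorescence intensity.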
# [5] = 20 mM Tris-HCl pH 7.5, 150 mM NaCl, 25 °C, averaged over two or three experiments
# [6] = KD, 20 mM Tris-HCl pH 7.5, 150 mM NaCl, 25 °C, averaged over two or three experiments
# Sequence of DiscI (Discoidin I, isoform A) (P02886 whole entry S2A, canonical isoform): as the sequence (P02886 whole entry S2A) above
Structure (SMILES),"Kd [1, 5] [µM]",-TΔS ([1]; 25 °C) [kcal/mol],-ΔG ([1]; 25 °C) [kcal/mol],-ΔH ([1]; 25 °C) [kcal/mol],"Kd [1, 6] [µM]",Kd (DiscII (Discoidin II) [3]) [µM],-TΔS (DiscII (Discoidin II) [3]) [kcal/mol],-ΔG (DiscII (Discoidin II) [3]) [kcal/mol],Kd ([1]; Kd) [µM],"binding on glycan array (fluorescence intensity, in words) (DiscI (Discoidin I))",also measured
"CC(=O)N[C@H]1C(O)O[C@H](CO)[C@H](O)[C@@H]1O (mixture of isomers) [GalNAc, N-acetylgalactosamine]",302 ± 27,3.18 ± 1.43,4.78 ± 0.048,7.98 ± 1.39,–,–,–,–,–,–,Kd [1]: 300 µM; -TΔS (DiscII (Discoidin II) [2]): 0.837 kcal/mol; -ΔG (DiscII (Discoidin II) [2]): 4.02 kcal/mol; -ΔH (DiscII (Discoidin II) [2]): 4.85 kcal/mol; Kd (DiscII (Discoidin II) [2]): 1120 µM
"CC(=O)N[C@H]1C(O)O[C@H](CO)[C@@H](O[C@@H]2O[C@H](CO)[C@H](O)[C@H](O)[C@H]2O)[C@@H]1O (stereo partly drawn) [Gal1β1-4GlcNAc (LacNAc), Galβ1-4GlcNAc]",–,5.57 ± 0.478,3.59 ± 0.048,9.18 ± 0.526,2390 ± 170,1220 ± 23,4.9 ± 0.096,3.99 ± 0.12,–,–,Kd (in words) [1]: millimolar range
"CC(=O)N[C@H]1C(O)O[C@H](CO)[C@H](O)[C@@H]1O[C@@H]1O[C@H](CO)[C@H](O)[C@H](O)[C@H]1O (stereo partly drawn) [Gal1β-3GalNAc, Galβ1-3GalNAc]",–,4.66 ± 0.359,6.24 ± 0.096,10.9 ± 0.263,27.2 ± 4.6,1380,6.21,3.9,27,binds,"increase in DiscI affinity when compared to GalNAc monosaccharide [1]: tenfold increase; n (stoichiometry, fitted) [1]: 1.03± 0.01; -ΔH (DiscII (Discoidin II) [3]): 10.1 kcal/mol"
CC(=O)N[C@H]1[C@H](O[C@H]2[C@@H](O)[C@@H](CO)OC(O)[C@@H]2O)O[C@H](CO)[C@H](O)[C@@H]1O (stereo partly drawn) [GalNAcβ1-3Gal],–,6.886 ± 0.669,5.86 ± 0.072,12.7 ± 0.693,49.4 ± 1.5,1110,6.88,4.02,~50,less strongly,"increase in DiscI affinity when compared to GalNAc monosaccharide [1]: tenfold increase; n (stoichiometry, fitted) [1]: 0.81 ± 0.01; -ΔH (DiscII (Discoidin II) [3]): 10.9 kcal/mol"
"O=C[C@H](O)[C@@H](O)[C@@H](O)[C@H](O)CO [Galactose, galactose]",–,4.09 ± 1.79,3.3 ± 0.024,7.41 ± 1.77,3770 ± 200,–,–,–,3000 to 4000,–,–
"CC(=O)N[C@H]1[C@H](OC[C@H]2OC(O)[C@H](NC(C)=O)[C@@H](O)[C@H]2O)O[C@H](CO)[C@@H](O[C@@H]2O[C@H](CO)[C@H](O)[C@H](O)[C@H]2O)[C@@H]1O (stereo partly drawn) [Galβ1-4GlcNAcβ1-6GalNAc (n° 149), Galβ1-4GlcNAcβ1-6GalNAc]",–,–,–,–,–,–,–,–,–,–,"binding on glycan array (fluorescence intensity, in words) (DiscII (Discoidin II) [4]): highest affinity"
"CC(=O)NC1C(OC2C(O)C(CO)OC(O)C2NC(C)=O)OC(CO)C(O)C1O (stereo not drawn) [GlcNAcβ1-3GalNAc (n° 159), GlcNAcβ1-3GalNAc]",–,–,–,–,–,–,–,–,–,binds,–
CO[C@H]1O[C@H](CO)[C@H](O)[C@H](O)[C@H]1O [αMeGalactoside],8390 ± 700,7.29 ± 1.46,2.82 ± 0.048,10.1 ± 1.41,–,–,–,–,–,–,–
"COC1OC(CO)C(O)C(O)C1O (stereo not drawn) [βMeGalactoside, β–Methyl-galactoside]",2960 ± 270,6.19 ± 0.526,3.44 ± 0.048,9.63 ± 0.574,–,–,–,–,–,–,-TΔS (DiscII (Discoidin II) [2]): 1.6 kcal/mol; -ΔG (DiscII (Discoidin II) [2]): 4.16 kcal/mol; -ΔH (DiscII (Discoidin II) [2]): 5.81 kcal/mol; Kd (DiscII (Discoidin II) [2]): 952 µM
